This note sets out measurements from PMC3127012 (European Journal of Nuclear Medicine and Molecular Imaging, 2011).

This data set is described as follows: Biodistribution: uptake of 111In-labelled peptides in normal tissues. Format: in vivo, mice. The essentials: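 Female athymic BALB/c mice with s.c. A431-CCK2R (2 × 10^6 cells, left flank) and mock-transfected A431 (right flank) tumours, ~0.1–0.2 g after ~10 days; n = 5/group. 111In-DOTA-peptide (11 GBq/μmol, >95% radiochemical purity) injected into the tail vein. Blood and organs were dissected at 1 and 4 h p.i., weighed, and gamma-counted; %ID/g, mean ± SD. Blocking group: 1,000-fold molar excess of unlabelled peptide, dissected at 4 h.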

In the case of `CSCC[C@H](NC(=O)[C@H](Cc1c[nH]c2ccccc12)NC(=O)CNC(=O)[C@H](Cc1ccc(O)cc1)NC(=O)[C@H](C)NC(=O)[C@H](CCC(=O)O)NC(=O)[C@H](CCC(=O)O)NC(=O)[C@H](CCC(=O)O)NC(=O)[C@H](CCC(=O)O)NC(=O)[C@H](CCC(=O)O)NC(=O)[C@@H](CCC(=O)O)NC(=O)CN1CCN(CC(=O)O)CCN(CC(=O)O)CCN(CC(=O)O)CC1)C(=O)N[C@@H](CC(=O)O)C(=O)N[C@@H](Cc1ccccc1)C(N)=O` [MG0], the tissue uptake (mouse, in vivo, iv, 370 kBq (0.03 nmol)) was over 48 %ID/g.
For “DOTA-Gly-Ser-Cys-(Glu-Ala-Tyr-Gly-Trp-Nle-Asp-Phe-NH2)2 [MGD5]”, the “blood levels relative to the other peptides investigated” value (BALB/c nude mice, 111In-labelled peptide, 1 h p.i.) is recorded as “tenfold higher”.

For orientation: tissue uptake means the percentage of the injected dose found per gram of tissue.
